A short description of series [1]: folding enthalpy; higher = less favourable; fluorescence melt of hairpins on a sequencing array, two-state fit. Particulars: sodium 0.088 M. Summed up: (§1)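 Cy3 signals were normalised both to pre-quench Cy3 and to control constructs. They came from library hairpins carrying annealed Cy3 and quencher oligos on a sequenced MiSeq flow cell, imaged in 50 mM Na-HEPES pH 8.0, 25 mM NaCl, in 2.5 °C steps up to 60 °C. Bootstrapped two-state fits gave melting temperature and folding enthalpy, and four replicates were combined by inverse variance. Fitted temperatures were then raised by 9.35 °C to match UV melts.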

A short description of series [2]: melting temperature; fluorescence melt of hairpins on a sequencing array, two-state fit, raised by 9.35 °C to match UV melts. Particulars: sodium 0.088 M. Put shortly: as §1

GGTATCGGAAACAATACC (((((.(....).))))): the folding enthalpy in series [1] is -34.9 kcal/mol. Besides, the Tm in series [2] came to 31.6 °C.
Take GTTGCTGGAAACAGCAGC (.(((((....))))).): the folding enthalpy in series [1] was -26.3 kcal/mol. Moreover, the Tm in series [2] was found to be 54.5 °C.
On the same counts, the results for GCGTTGACGAAAGTCCGC (((..(((....)))))) are -24.1 kcal/mol and 51.4 °C.
On the same counts, the results for GTCTCGGCGAAAGCCGAC (((..(((....)))))) are -4.96 kcal/mol and 35.6 °C.
On the same counts, the results for GCTGCCGAAAGGCACAGC ((((((....)))..))) are -13.4 kcal/mol and 48.2 °C.
Consider GTCACCGAAAGGTTCGAC ((((((....)))..))), for which the folding enthalpy in series [1] was -14.9 kcal/mol. Besides, the Tm in series [2] was determined as 30.3 °C.
Consider GTACAAGAAATTGTAC ((((((....)))))), for which, in series [1], the folding enthalpy was -32.5 kcal/mol. For the same sequence, in series [2], the Tm is 45 °C.
With CCTGAGAAATCAGG (((((....))))), the folding enthalpy in series [1] is -19.4 kcal/mol. The Tm in series [2] was determined as 44.8 °C.
On the same counts, the results for GATCCAGTCTGGATC ((((((...)))))) are -38.1 kcal/mol and 55.1 °C.
For GATGGCGAAAGCCGGATC ((((((....)))..))), in that order: -10.2 kcal/mol and 37 °C.
On the same counts, the results for GTGACCGGAAACGACCAC (((..((....))..))) are -21.2 kcal/mol and 30.4 °C.
Regarding GTTAGAGGAAACTCTAGC (.(((((....))))).), the folding enthalpy in series [1] is -23.1 kcal/mol. Further, the Tm in series [2] was determined as 34.5 °C.
On to GAACAACGAAAGTTTTC (((.(((....)))))), for which, in series [1], the folding enthalpy was -11.8 kcal/mol. The Tm in series [2] was found to be 28.2 °C.
In the case of GGGGTCGGAAACAACCCC (((((.(....).))))), the folding enthalpy in series [1] is -31.7 kcal/mol. In addition, the Tm in series [2] came out at 48.3 °C.
For GACGTGCGAAAGCATGTC (((.(((....))).))), the folding enthalpy in series [1] was -35.2 kcal/mol. Moreover, the Tm in series [2] was 65.1 °C.
For GCGGTCAGCCGC ((((....)))), in that order: -27.7 kcal/mol and 57.4 °C.
For GATCACGAGTGTGATC ((((((....)))))), in that order: -37.7 kcal/mol and 56.3 °C.
On the same counts, the results for GCCCGGCGAAAGCCGAGC ((.((((....)))).)) are -18.4 kcal/mol and 68.3 °C.
GCTGCCGAAAGGCGTAGC ((((((....)))..))): the folding enthalpy in series [1] is -17.2 kcal/mol. Moreover, in series [2], the Tm was 50.5 °C.
For GTAATACGAAAGTACTAC (((.(((....))).))), in that order: -16.9 kcal/mol and 31.1 °C.
On the same counts, the results for GCAAGACGAAAGTCCTGC (((.(((....))).))) are -26.4 kcal/mol and 48.7 °C.
On the same counts, the results for GCACGGCGAAAGCCAGGC ((..(((....)))..)) are -14.9 kcal/mol and 55 °C.
Regarding GTATTCGAAAGAATTAC ((((((....))).))), in series [1], the folding enthalpy is -13 kcal/mol. The Tm in series [2] was 31.4 °C.
On to GAGCCTGGAAACAGACTC (((.(((....))).))), for which the folding enthalpy in series [1] was -31.9 kcal/mol. In addition, in series [2], the Tm was 43.6 °C.
For GCGCTGCGAAAGCTGTGC ((.(.((....)).).)), in that order: -34.4 kcal/mol and 59.5 °C.
On the same counts, the results for AGTAGGAAACTACT (((((....))))) are -16.9 kcal/mol and 33.2 °C.
For GCTGTGCGAAAGCCCGGC ((.(.((....)).).)), in that order: -20 kcal/mol and 46.8 °C.
On to GAGAGTGCGAAAGCACTC (((..(((....)))))), for which the folding enthalpy in series [1] is -7.98 kcal/mol. The Tm in series [2] was found to be 64.5 °C.
For GTCGTGTCGAAAGACGAC (((..(((....)))))), in that order: -19.9 kcal/mol and 48.9 °C.
For the sequence GCAGTAGGAAACTACCAC (..((((....))))..), the folding enthalpy in series [1] is -6.77 kcal/mol. Moreover, the Tm in series [2] came out at 19.6 °C.
On the same counts, the results for GCCAGGCGAAAGCCCCGC ((..(((....)))..)) are -11.6 kcal/mol and 28.1 °C.
For GCAGGACGAAAGTCATGC (((.(((....))).))), in that order: -37.9 kcal/mol and 66.3 °C.
On the same counts, the results for GACGCCGAAAGGCTAGTC ((((((....)))..))) are -18.1 kcal/mol and 46.8 °C.
Consider GCGTTCGAAAGAATACGC ((((((....)))..))), for which the folding enthalpy in series [1] was -27.3 kcal/mol. Also, in series [2], the Tm was determined as 47.5 °C.
On the same counts, the results for GATCCGATCACGGATC ((((((....)))))) are -40.6 kcal/mol and 59.5 °C.
For GGGATAGGAAACTATCCC (((((((....))))))), in that order: -42.8 kcal/mol and 59.2 °C.
Regarding GATCCCGGTGGGATC ((((((...)))))), the folding enthalpy in series [1] is -29.6 kcal/mol. Besides, the Tm in series [2] was 65.7 °C.
On the same counts, the results for GGGTCTGCGAAAGCACCC (((..(((....)))))) are -17.5 kcal/mol and 44.2 °C.
On the same counts, the results for GATGCCGAAAGGCTAATC ((((((....)))..))) are -9.64 kcal/mol and 30.1 °C.
On the same counts, the results for GCCCGAACGAAAGTTGGC (((..(((....)))))) are -19.2 kcal/mol and 42.6 °C.
On to GATCGCCGAAAGGCTATC (((.(((....))).))), for which, in series [1], the folding enthalpy was -20.4 kcal/mol. For the same sequence, the Tm in series [2] stood at 42.1 °C.
For GCGATGTATCGC ((((....)))), in that order: -28.2 kcal/mol and 56.7 °C.
On the same counts, the results for GCAATCCGAAAGGATGC (((.(((....)))))) are -26 kcal/mol and 56.4 °C.
As for GATCTCTGCGAGATC ((((((...)))))), the folding enthalpy in series [1] is -19.3 kcal/mol. Moreover, the Tm in series [2] came to 52.8 °C.
For GCTTTGCGAAAGCAGTGC ((..(((....)))..)), in that order: -13.8 kcal/mol and 38.4 °C.
Take GTATGCGAAAGCAAGTAC ((((((....)))..))): the folding enthalpy in series [1] was -8.53 kcal/mol. Also, the Tm in series [2] is 26.1 °C.
On the same counts, the results for AGGGAGAAATCCCT (((((....))))) are -18.6 kcal/mol and 42 °C.
For GTACGCCGAAAGGCTAC (((.(((....)))))), the folding enthalpy in series [1] was -15.1 kcal/mol. Also, in series [2], the Tm was found to be 47.6 °C.
For GTATTTGGAAACAAATGC (.(((((....))))).), in that order: -28.4 kcal/mol and 39.9 °C.
For GCGACAGGAAACCGTCGC (((((.(....).))))), in that order: -43.4 kcal/mol and 58.8 °C.
For GATCAATCGGTTGATC ((((((....)))))), in that order: -42 kcal/mol and 44.4 °C.
For GCTATCGGAAACGATAGC (((((((....))))))), the folding enthalpy in series [1] is -52.4 kcal/mol. Further, the Tm in series [2] was determined as 64.3 °C.
For GTGAAAACGAAAGTTCAC (((..(((....)))))), in that order: -21.7 kcal/mol and 38.4 °C.
For GATCTATAAGTAGATC ((((((....)))))), in that order: -35.6 kcal/mol and 41.6 °C.
On the same counts, the results for GCCAATGGAAACATTGGC (((((((....))))))) are -38.3 kcal/mol and 67.8 °C.
For GATCAAGGAAACTTGACC (.(((((....))))).), the folding enthalpy in series [1] was -18.7 kcal/mol. Besides, in series [2], the Tm amounted to 29.8 °C.
On the same counts, the results for CGTCGCGGAAACGCACG (((.(((....)))))) are -19.4 kcal/mol and 50.5 °C.
For GGCGCCGCGAAAGCGGCC (((..(((....)))))), in that order: -5.39 kcal/mol and 49.1 °C.
For CAGAAGAAATTCTG (((((....))))), in that order: -12.7 kcal/mol and 33.8 °C.
GCCGACGAAAGTCTGGC ((((((....))).))): the folding enthalpy in series [1] is -34.6 kcal/mol. In addition, the Tm in series [2] amounted to 58.2 °C.
For GCGAGTACGAAAGTACGC (((..(((....)))))), in that order: -12 kcal/mol and 53.1 °C.
For GCTTTTGGAAACAAAAAC (.(((((....))))).), in that order: -13.2 kcal/mol and 26.6 °C.
On the same counts, the results for GGGCTAGAAATAGCCC ((((((....)))))) are -30.3 kcal/mol and 64 °C.
Turning to GTTCGGGGAAACCCGAGC (.(((((....))))).), the folding enthalpy in series [1] was -25.5 kcal/mol. Further, the Tm in series [2] came to 53.3 °C.
On the same counts, the results for GACTGCCGAAAGGCCGTC (((.(((....))).))) are -25 kcal/mol and 53.4 °C.
On the same counts, the results for GGAGGCGCGAAAGCGTCC (((..(((....)))))) are -8.65 kcal/mol and 47 °C.
For GCGGCAAGCCGC ((((....)))), in that order: -28.3 kcal/mol and 68.1 °C.
For GATCTTCTTAAAGATC ((((((....)))))), the folding enthalpy in series [1] was -32.7 kcal/mol. The Tm in series [2] stood at 46 °C.
Take GGTTCAGGAAACTAAACC ((((.((....)).)))): in series [1], the folding enthalpy is -15.3 kcal/mol. In series [2], the Tm is 28.6 °C.
For GCGAGAGATCGC ((((....)))), in that order: -17.5 kcal/mol and 50.3 °C.
On the same counts, the results for GATGTAGAAATACATC ((((((....)))))) are -30.3 kcal/mol and 45.7 °C.
For GGTCTTGGAAACAAGATC (.(((((....))))).), in that order: -25.7 kcal/mol and 44.5 °C.
GATCAATCCATTGATC ((((((....)))))): the folding enthalpy in series [1] is -42.6 kcal/mol. For the same sequence, the Tm in series [2] came to 49.7 °C.
For GGGTCTGGAAACGGACTC (.(((.(....).))).), in that order: -28.3 kcal/mol and 37.5 °C.
